Test results taken from ChEMBL document CHEMBL1926540, “Conformationally restricted analogs of the direct thrombin inhibitor FM 19” (Bioorg Med Chem, 2011).

Biological target: Prothrombin (Homo sapiens, UniProt P00734)
Assay: Inhibition of human alpha-thrombin using sarcosine-Pro-Arg-p-nitroanilide as substrate preincubated for 5 mins before substrate addition measured after 10 mins by spectrophotometry
Method in brief: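 Human α-thrombin (>95% pure, 5070 U/mg) kept on ice in assay buffer (10 mM Tris, 150 mM NaCl, pH 7.6). Enzyme preincubated with peptide 5 min at 37 °C, then chromogenic substrate added. Final concentrations: 2 nM enzyme, 200 substrate. Nine peptide concentrations, each in triplicate.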

Compound | IC50 [µM]
Cc1ccc(C[C@H](NC(=O)[C@@H](C)NC(=O)[C@@H]2CCCN2C(=O)[C@@H]2C[C@@H]3CCCC[C@@H]3N2C(=O)c2cccc(C(=N)N)c2)C(N)=O)cc1 | 1.03
Cc1ccc(C[C@H](NC(=O)[C@@H](C)NC(=O)[C@@H]2CCCN2C(=O)[C@@H]2C[C@@H]3CCCC[C@@H]3N2C(=O)[C@H](C)CCCN=C(N)N)C(N)=O)cc1 | 98
Cc1ccc(C[C@H](NC(=O)[C@@H](C)NC(=O)[C@@H]2CCCN2C(=O)[C@@H]2C[C@@H]3CCCC[C@@H]3N2C(=O)[C@H]2CC[C@@H](N=C(N)N)CC2)C(N)=O)cc1 | 19.5
Cc1ccc(C[C@H](NC(=O)[C@@H](C)NC(=O)[C@@H]2CCCN2C(=O)[C@@H]2C[C@@H]3CCCC[C@@H]3N2C(=O)[C@@H](C)CCCN=C(N)N)C(N)=O)cc1 | 9.8
Cc1ccc(C[C@H](NC(=O)[C@@H](C)NC(=O)[C@@H]2CCCN2C(=O)[C@@H]2C[C@@H]3CCCC[C@@H]3N2C(=O)[C@H](N)CCCN=C(N)N)C(N)=O)cc1 | 4.4
Cc1ccc(C[C@H](NC(=O)[C@@H](C)NC(=O)[C@@H]2CCCN2C(=O)[C@@H]2C[C@@H]3CCCC[C@@H]3N2C(=O)[C@@H](N)CCCN=C(N)N)C(N)=O)cc1 | 73
Cc1ccc(C[C@H](NC(=O)[C@@H](C)NC(=O)[C@@H]2CCCN2C(=O)[C@@H]2C[C@@H]3CCCC[C@@H]3N2C(=O)Cc2ccc(C(=N)N)cc2)C(N)=O)cc1 | 0.45
Cc1ccc(C[C@H](NC(=O)[C@@H](C)NC(=O)[C@@H]2CCCN2C(=O)[C@@H]2C[C@@H]3CCCC[C@@H]3N2C(=O)c2ccc(NC(=N)N)cc2)C(N)=O)cc1 | 0.57
Cc1ccc(C[C@H](NC(=O)[C@@H](C)NC(=O)[C@@H]2CCCN2C(=O)[C@@H]2C[C@@H]3CCCC[C@@H]3N2C(=O)c2ccc(C(=N)N)cc2)C(N)=O)cc1 | 0.51
H-RPPGF-OH | 601
Cc1ccc(C[C@H](NC(=O)[C@@H](C)NC(=O)[C@@H]2CCCN2C(=O)[C@@H]2C[C@@H]3CCCC[C@@H]3N2C(=O)Cc2cccc(C(=N)N)c2)C(N)=O)cc1 | 26.2
Cc1ccc(C[C@H](NC(=O)[C@@H](C)NC(=O)[C@@H]2CCCN2C(=O)[C@@H]2C[C@@H]3CCCC[C@@H]3N2C(=O)[C@H]2CC[C@H](N=C(N)N)CC2)C(N)=O)cc1 | 2.5
